Assay results from article PMC3313018 (Cancer Chemotherapy and Pharmacology, 2011).
“Also recorded” adds a separate entry of the source. Read-outs that look alike come from different tables or passages of the source. Marks after values point to notes of the source that are not given here.

How the values were obtained:
[1] = system: Japanese patients with advanced solid tumors; test: Phase I safety and tolerability: DLTs and adverse events; format: in vivo; conditions: for DLTs / n/N, No. of patients with DLT/No. of patients at the dose level: Cycle 1
Outline: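 Open-label, single-centre 3+3 escalation, 20 then 40 mg orally (single dose Day 1, then daily 5 days/week from Day 8). DLT window was the first 28-day cycle, counting drug-related Grade 4 neutropenia >5 days, febrile (>38.5°C) Grade 3–4 neutropenia, Grade 4 thrombocytopenia, and Grade 3–4 non-haematologic toxicity with exceptions. Adverse events graded by CTCAE v3.0 over all cycles. Dose intensity <75% excluded from DLT evaluation.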

[2] = Whole blood and plasma pharmacokinetics; format: in vivo, Japanese patients
Outline: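 Cycle 1, oral 20 or 40 mg. Whole blood and plasma sampled predose and 0.5–168 h after the Day 1 dose, predose on Days 15, 18, 22 and 23, and predose to 24 h on Day 26; assayed by HPLC-MS/MS. Tmax, Cmax and Ctrough taken by inspection. […] Accumulation (Day 26/Day 1) from a linear mixed effects model on ln values.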

[3] = system: metastatic or locally advanced solid tumors; test: Antitumor activity by RECIST version 1.0; format: in vivo, Japanese patients
Outline: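 Exploratory tumour assessment by RECIST v1.0 in refractory metastatic or locally advanced solid tumours. Oral 20 or 40 mg: single dose Day 1, washout ≥6 days, then once daily 5 days on/2 days off on Days 8–28 as inpatients. Later 21-day cycles at 5 days a week until progression or unacceptable toxicity.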

[4] = system: non-Japanese patients with refractory or advanced solid cancer; conditions: cited from earlier work; for Maximum tolerated dose (MTD): non-Japanese patients ref 10–13
sarcoma = conditions: Phase III sarcoma maintenance study, P = 0.0001, stratified log-rank ref 24; cited from earlier work
mTOR = conditions: in vitro ref 8; cited from earlier work
human tumor cell lines = conditions: in vitro ref 8; cited from earlier work
[5] = All patients (n = 13), all cycles
[6] = all patients (n = 13), all cycles

CO[C@H]1C[C@@H]2CC[C@@H](C)[C@@](O)(O2)C(=O)C(=O)N2CCCC[C@H]2C(=O)O[C@H]([C@H](C)C[C@@H]2CC[C@@H](OP(C)(C)=O)[C@H](OC)C2)CC(=O)[C@H](C)/C=C(\C)[C@@H](O)[C@@H](OC)C(=O)[C@H](C)C[C@H](C)/C=C/C=C/C=C/1C [ridaforolimus, Ridaforolimus]
Anorexia, drug-related adverse event, Grades 1–2, no. of patients ([1]; 20 mg (n = 7), all cycles): 2 | Constipation, drug-related adverse event, Grades 1–2, no. of patients ([1]; 20 mg (n = 7), all cycles): 3 | Fatigue, drug-related adverse event, Grades 1–2, no. of patients ([1]; 20 mg (n = 7), all cycles): 1 | Hypercholesterolemia, drug-related adverse event, Grades 1–2, no. of patients ([1]; 20 mg (n = 7), all cycles): 3 | Hyperglycemia, drug-related adverse event, Grades 1–2, no. of patients ([1]; 20 mg (n = 7), all cycles): 2 | Hypertriglyceridemia, drug-related adverse event, Grades 1–2, no. of patients ([1]; 20 mg (n = 7), all cycles): 5 | Hypoalbuminemia, drug-related adverse event, Grades 1–2, no. of patients ([1]; 20 mg (n = 7), all cycles): 2 | Interstitial pneumonitis, drug-related adverse event, Grades 1–2, no. of patients ([1]; 20 mg (n = 7), all cycles): 1 | Interstitial pneumonitis, drug-related adverse event, Grades 3–4, no. of patients ([1]; 20 mg (n = 7), all cycles): 0 | Leukopenia, drug-related adverse event, Grades 1–2, no. of patients ([1]; 20 mg (n = 7), all cycles): 1 | Leukopenia, drug-related adverse event, Grades 3–4, no. of patients ([1]; 20 mg (n = 7), all cycles): 1 | Neutropenia, drug-related adverse event, Grades 1–2, no. of patients ([1]; 20 mg (n = 7), all cycles): 1 | Neutropenia, drug-related adverse event, Grades 3–4, no. of patients ([1]; 20 mg (n = 7), all cycles): 2 | Proteinuria, drug-related adverse event, Grades 1–2, no. of patients ([1]; 20 mg (n = 7), all cycles): 3 | Stomatitis, drug-related adverse event, Grades 3–4, no. of patients ([1]; 20 mg (n = 7), all cycles): 1 | Thrombocytopenia, drug-related adverse event, Grades 1–2, no. of patients ([1]; 20 mg (n = 7), all cycles): 2 | Anemia, drug-related adverse event, Grades 1–2, no. of patients ([1]; 40 mg (n = 6), all cycles): 3 | Anemia, drug-related adverse event, Grades 3–4, no. of patients ([1]; 40 mg (n = 6), all cycles): 3 | Anorexia, drug-related adverse event, Grades 1–2, no. of patients ([1]; 40 mg (n = 6), all cycles): 2 | Anorexia, drug-related adverse event, Grades 3–4, no. of patients ([1]; 40 mg (n = 6), all cycles): 1 | Constipation, drug-related adverse event, Grades 1–2, no. of patients ([1]; 40 mg (n = 6), all cycles): 1 | Fatigue, drug-related adverse event, Grades 1–2, no. of patients ([1]; 40 mg (n = 6), all cycles): 3 | Hypercholesterolemia, drug-related adverse event, Grades 1–2, no. of patients ([1]; 40 mg (n = 6), all cycles): 3 | Hyperglycemia, drug-related adverse event, Grades 1–2, no. of patients ([1]; 40 mg (n = 6), all cycles): 2 | Hyperglycemia, drug-related adverse event, Grades 3–4, no. of patients ([1]; 40 mg (n = 6), all cycles): 1 | Hypertriglyceridemia, drug-related adverse event, Grades 1–2, no. of patients ([1]; 40 mg (n = 6), all cycles): 4 | Hypoalbuminemia, drug-related adverse event, Grades 1–2, no. of patients ([1]; 40 mg (n = 6), all cycles): 3 | Interstitial pneumonitis, drug-related adverse event, Grades 1–2, no. of patients ([1]; 40 mg (n = 6), all cycles): 3 | Interstitial pneumonitis, drug-related adverse event, Grades 3–4, no. of patients ([1]; 40 mg (n = 6), all cycles): 0 | Leukopenia, drug-related adverse event, Grades 1–2, no. of patients ([1]; 40 mg (n = 6), all cycles): 2 | Loss of body weight, drug-related adverse event, Grades 1–2, no. of patients ([1]; 40 mg (n = 6), all cycles): 4 | Neutropenia, drug-related adverse event, Grades 1–2, no. of patients ([1]; 40 mg (n = 6), all cycles): 1 | Proteinuria, drug-related adverse event, Grades 1–2, no. of patients ([1]; 40 mg (n = 6), all cycles): 3 | Rash, drug-related adverse event, Grades 1–2, no. of patients ([1]; 40 mg (n = 6), all cycles): 2 | Rash, drug-related adverse event, Grades 3–4, no. of patients ([1]; 40 mg (n = 6), all cycles): 1 | Stomatitis, drug-related adverse event, Grades 1–2, no. of patients ([1]; 40 mg (n = 6), all cycles): 6 | Thrombocytopenia, drug-related adverse event, Grades 1–2, no. of patients ([1]; 40 mg (n = 6), all cycles): 3 | Median time until the onset of stomatitis ([1]; 13 patients): 11 days | Number of patients who discontinued treatment because of adverse events ([1]; 13 patients): Six patients | Number of patients with stomatitis ([1]; 13 patients enrolled): 13 | Number of patients with grade 1 drug-induced interstitial pneumonitis ([1]; 13 patients, 20 and 40 mg): Four patients | Number of patients with dose-limiting toxicities ([1]; 20 and 40 mg, first cycle): Two patients | Anemia, drug-related adverse event, Grades 3–4, no. of patients [1, 5]: 4 | Anorexia, drug-related adverse event, Grades 1–2, no. of patients [1, 5]: 4 | Anorexia, drug-related adverse event, Grades 3–4, no. of patients [1, 5]: 1 | Constipation, drug-related adverse event, Grades 1–2, no. of patients [1, 5]: 4 | Fatigue, drug-related adverse event, Grades 1–2, no. of patients [1, 5]: 4 | Hypercholesterolemia, drug-related adverse event, Grades 1–2, no. of patients [1, 5]: 6 | Hyperglycemia, drug-related adverse event, Grades 1–2, no. of patients [1, 5]: 4 | Hyperglycemia, drug-related adverse event, Grades 3–4, no. of patients [1, 5]: 1 | Hypertriglyceridemia, drug-related adverse event, Grades 1–2, no. of patients [1, 5]: 9 | Hypoalbuminemia, drug-related adverse event, Grades 1–2, no. of patients [1, 5]: 5 | Interstitial pneumonitis, drug-related adverse event, Grades 1–2, no. of patients [1, 5]: 4 | Interstitial pneumonitis, drug-related adverse event, Grades 3–4, no. of patients [1, 5]: 0 | Leukopenia, drug-related adverse event, Grades 1–2, no. of patients [1, 5]: 3 | Leukopenia, drug-related adverse event, Grades 3–4, no. of patients [1, 5]: 1 | Loss of body weight, drug-related adverse event, Grades 1–2, no. of patients [1, 5]: 4 | Neutropenia, drug-related adverse event, Grades 1–2, no. of patients [1, 5]: 2 | Neutropenia, drug-related adverse event, Grades 3–4, no. of patients [1, 5]: 2 | Proteinuria, drug-related adverse event, Grades 1–2, no. of patients [1, 5]: 6 | Rash, drug-related adverse event, Grades 3–4, no. of patients [1, 5]: 1 | Stomatitis, drug-related adverse event, Grades 3–4, no. of patients [1, 5]: 1 | Thrombocytopenia, drug-related adverse event, Grades 1–2, no. of patients [1, 5]: 5 | Time to onset of DLT ([1]; Grade 3 anorexia, 40 mg): 23 days | Time to onset of DLT ([1]; Grade 3 stomatitis, 20 mg): 8 days | Time to onset of DLT ([1]; Grade 3 vomiting, 40 mg): 23 days | DLTs ([1]; Level 1, 20 mg): Grade 3 stomatitis | n/N, No. of patients with DLT/No. of patients at the dose level ([1]; Level 1, 20 mg): 1/6^b | DLTs ([1]; Level 2, 40 mg): Grade 3 anorexia; also recorded: Grade 3 vomiting | n/N, No. of patients with DLT/No. of patients at the dose level ([1]; Level 2, 40 mg): 1/6 | Incidence of hypercholesterolemia related to treatment [1, 6]: 46.2% | Incidence of hypertriglyceridemia related to treatment [1, 6]: 69.2% | Incidence of leucopenia [1, 6]: 30.8% | Incidence of neutropenia [1, 6]: 30.8% | Incidence of proteinuria related to treatment [1, 6]: 46.2% | Incidence of skin rash related to treatment [1, 6]: 61.5% | Incidence of stomatitis related to treatment [1, 6]: 100% | Incidence of thrombocytopenia [1, 6]: 38.5% | Patients requiring a dose reduction ([1]; dose level 2 (40 mg)): None | Interstitial pneumonitis among patients with other cancer types ([1]; eight patients with other cancer types): three cases occurred among eight patients | Interstitial pneumonitis among NSCLC patients ([1]; five patients with NSCLC): one of these five NSCLC patients | Time of occurrence of interstitial pneumonitis after the start of treatment ([1]; four patients): 2–5 months | Tolerability, in words ([1]; oral, once daily 5 days a week): well tolerated up to a dose of 40 mg | Time whole blood concentration was below the quantitation limit (<0.2 ng/mL) ([2]; Day 1, after administration of 20 mg): 2 to 4 h | Time whole blood concentration was below the quantitation limit (<0.2 ng/mL) ([2]; Day 1, after administration of 40 mg): 1 to 2 h | Time for mean whole blood C trough to reach steady state ([2]; once daily, 5 days a week): about 1 week | Blood-to-plasma ratio, in words ([2]; plasma vs whole blood concentration): high blood-to-plasma ratio | Accumulation from Day 1 to Day 26 (AUC0–24 h, C max, C trough), in words ([2]; whole blood): moderate accumulation | Accumulation ratio (Day 26/Day 1) AUC0–24 h, geometric mean ratio (90% confidence interval) ([2]; whole blood, 20 mg): 1.51 (1.14, 2.01) | Accumulation ratio (Day 26/Day 1) C max, geometric mean ratio (90% confidence interval) ([2]; whole blood, 20 mg): 1.37 (0.959, 1.97) | Accumulation ratio (Day 26/Day 1) C trough, geometric mean ratio (90% confidence interval) ([2]; whole blood, 20 mg): 2.02 (1.61, 2.52) | Accumulation ratio (Day 26/Day 1) AUC0–24 h, geometric mean ratio (90% confidence interval) ([2]; whole blood, 40 mg): 1.44 (1.05, 1.99) | Accumulation ratio (Day 26/Day 1) C max, geometric mean ratio (90% confidence interval) ([2]; whole blood, 40 mg): 1.01 (0.674, 1.50) | Accumulation ratio (Day 26/Day 1) C trough, geometric mean ratio (90% confidence interval) ([2]; whole blood, 40 mg): 1.76 (1.37, 2.25) | Lag time for systemic absorption ([2]; whole blood, Day 1, 20 and 40 mg): 1 to 4 h | Time at which C max was reached ([2]; whole blood, Days 1 and 26): approximately 4 h | Number of patients achieving a partial response ([3]; 13 patients, NSCLC and angiosarcoma): Two patients | Number of patients with stable disease for ≥16 weeks ([3]; 13 patients, one thymic cancer, four soft tissue sarcomas): five patients | Duration of stable disease ([3]; Patient 1, Osteosarcoma, 20 mg): 3.7 weeks | Duration of stable disease ([3]; Patient 3, Thymic cancer, 20 mg): 16.3 weeks | Duration of stable disease ([3]; Patient 5, Liposarcoma, 20 mg): 16.1 weeks | Duration of stable disease ([3]; Patient 6, NSCLC (adenocarcinoma), 20 mg): 4.0 weeks | Duration of stable disease ([3]; Patient 7, NSCLC (adenocarcinoma), 20 mg): 4.0 weeks | Duration of stable disease ([3]; Patient 8, Osteosarcoma, 40 mg): 4.0 weeks | Duration of stable disease ([3]; Patient 9, Liposarcoma, 40 mg): 17.3 weeks | Duration of stable disease ([3]; Patient 10, Leiomyosarcoma, 40 mg): 16.3 weeks | Duration of stable disease ([3]; Patient 11, Leiomyosarcoma, 40 mg): 17.1 weeks | Longest tumor diameter on CT ([3]; Patient 13, Day 28, baseline 42 mm): 21 mm | Time until the response ([3]; both patients with partial response): 28 days | DLTs ([4]; 40 mg daily, five times a week, non-Japanese patients ref 17): stomatitis and fatigue | Maximum tolerated dose (MTD) ([4]; daily regimen): 10 mg | Maximum tolerated dose (MTD) ([4]; once daily, five-times-a-week regimen): 40 mg | Hazard ratio for progression-free survival vs placebo (sarcoma): 0.72 | Effect on mTOR activity, in words (mTOR): inhibited mTOR activity | Antiproliferative activity, in words (human tumor cell lines): antiproliferative activity against a broad range of human tumor cell lines
